Measurements from ChEMBL document CHEMBL1146867, “Novel antibacterial class: a series of tetracyclic derivatives” (J Med Chem, 2006).
Values after ≈ are worked out from the molar mass of the structure shown.

Key:
Type in all cases: functional
Streptococcus pneumoniae [1] = experiment: Antibacterial activity against quinolone-susceptible Streptococcus pneumoniae ATCC 6303
How it was run: (§1)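 MICs were determined by broth microdilution following the National Committee for Clinical Laboratory Standards method for aerobically growing bacteria.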

Haemophilus influenzae = experiment: Antibacterial activity against quinolone-susceptible Haemophilus influenzae 1435; how it was run: as §1
Streptococcus pneumoniae [2] = experiment: Antibacterial activity against quinolone-resistant Streptococcus pneumoniae ATCC 7257
How it was run: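 MIC by broth microdilution following National Committee for Clinical Laboratory Standards methods for dilution susceptibility testing of aerobically growing bacteria, against the quinolone-resistant S. pneumoniae strain 7257.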

Streptococcus pneumoniae [3] = experiment: Inhibition on Streptococcus pneumoniae translation by uncoupled translation assay
How it was run: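 The assay was cell-free and translation-only (uncoupled), using S. pneumoniae material. Dried test compound was mixed with S30 extract, luciferase-encoding mRNA and a complete amino acid mix. The mix was incubated to allow translation, and the reaction was stopped with kanamycin. Luciferin reagent was then added, and read-out was by flash luminescence. Results are given as IC50.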

JIYOYE = experiment: Cytotoxicity against human B cells by Jijoye assay; settings: read-out: LD50 (the source's name)

SMILES | MIC (Streptococcus pneumoniae [1]) [mg/L] | MIC (Haemophilus influenzae) [mg/L] | MIC (Streptococcus pneumoniae [2]) [mg/L] | IC50 (Streptococcus pneumoniae [3]) [µM] | CC50 (JIYOYE) [mg/L]
O=C(O)c1cnc2nc3c(cc2c1O)OC[C@@H]1CCCN31 | 4 (≈ 13.9 µM) | 2 (≈ 6.96 µM) | 1 (≈ 3.48 µM) | 5.2 | > 100
CN1C[C@@H]2CCCN2c2nc3ncc(C(=O)O)c(O)c3cc21 | 8 (≈ 26.6 µM) | 8 (≈ 26.6 µM) | 2 (≈ 6.66 µM) | 0.89 | > 100
C[C@@H]1Oc2cc3c(O)c(C(=O)O)cnc3nc2N2CCC[C@@H]12 | 8 (≈ 26.6 µM) | 32 (≈ 106 µM) | 4 (≈ 13.3 µM) | 8.7 | > 100
CN1CCOc2cc3c(O)c(C(=O)O)cnc3nc21 | > 64 | 32 (≈ 122 µM) | 32 (≈ 122 µM) | 70 | > 100
O=C(O)c1cn(C2CC2)c2cc(N3CCNCC3)c(F)cc2c1=O [CIPROFLOXACIN] | 2 (≈ 6.04 µM) | – | 16 (≈ 48.3 µM) | 200 | –
O=C(O)c1cnc2nc3c(cc2c1O)N(c1ccccc1)C[C@@H]1CCCN31 | > 64 | > 64 | > 64 | 64 | > 100
O=C(O)c1cnc2nc(N3CCCC3)c(F)cc2c1O | 16 (≈ 57.7 µM) | < 1 | 4 (≈ 14.4 µM) | – | > 100
COc1ccc(Cn2cc(C(=O)O)c(=O)c3cc4c(nc32)N2CCC[C@@H]2CO4)c(OC)c1 | > 64 | > 64 | 16 (≈ 36.6 µM) | 229 | 6 (≈ 13.7 µM)
O=C(O)c1cnc2nc3c(cc2c1O)NC[C@@H]1CCCN31 | 16 (≈ 55.9 µM) | 8 (≈ 27.9 µM) | 8 (≈ 27.9 µM) | 10 | 18 (≈ 62.9 µM)
O=C(O)c1cnc2nc3c(cc2c1O)OC[C@H]1CCCN31 | 8 (≈ 27.8 µM) | 4 (≈ 13.9 µM) | 1 (≈ 3.48 µM) | 10.5 | > 100
CC(C)(C)n1cc(C(=O)O)c(=O)c2cc3c(nc21)N1CCC[C@H]1C(=O)N3 | > 64 | > 32 | > 64 | > 200 | > 100
C=CC[C@@H]1Oc2cc3c(O)c(C(=O)O)cnc3nc2N2CCC[C@@H]12 | > 64 | 64 (≈ 196 µM) | 8 (≈ 24.4 µM) | 47 | > 100
N[C@H]1C[C@H]2COc3cc4c(O)c(C(=O)O)cnc4nc3N2C1 | > 64 | > 64 | > 64 | 2.7 | > 100
O=C(O)c1cn(C2CC2)c2nc3c(cc2c1=O)OC[C@@H]1CCCN31 | > 64 | – | 8 (≈ 24.4 µM) | > 100 | –
